In the library only some 3.5% were active in any assay of this set; here they are far more common.
MrgX1 allo act – allosterically activates human MrgX1 receptor signaling; Q96LB2; MrgX1-HEK293, Fluo-4 calcium flux, FDSS; stronger effect = higher value; B-score at 10 µM; 310,000 tested, 0.63% active; AID 588675;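 active means plate-corrected calcium response at least 3 library SD above typical, normal starting fluorescence, not activating the receptor alone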;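 further: compound read alongside a low EC10 to EC30 dose of BAM8-22 agonist; peak minus trough fluorescence over baseline measured at the second addition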
Target sequence (Q96LB2 whole entry, looked up): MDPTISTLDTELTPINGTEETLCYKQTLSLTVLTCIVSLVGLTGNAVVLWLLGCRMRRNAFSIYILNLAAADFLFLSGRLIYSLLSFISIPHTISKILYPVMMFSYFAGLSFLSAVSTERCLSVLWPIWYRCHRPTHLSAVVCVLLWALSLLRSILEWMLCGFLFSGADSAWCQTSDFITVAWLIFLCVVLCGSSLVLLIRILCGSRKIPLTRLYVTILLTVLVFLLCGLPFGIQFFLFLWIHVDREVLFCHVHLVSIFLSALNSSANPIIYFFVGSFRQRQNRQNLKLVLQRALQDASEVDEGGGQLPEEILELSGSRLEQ
MrgX1 ag – human MrgX1 receptor agonism, primary screen; Q96LB2; MrgX1-HEK293 cells, Fluo-4 calcium fluorescence, agonist mode; stronger effect = higher value; B-score at 10 µM; 310,000 tested, 0.44% active; AID 588627;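 active means calcium response B-score plate-corrected fluorescence ratio at least 3 library SD, with starting fluorescence B-score inside 5 SD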
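Assay system: MrgX1-expressing HEK293 cells / Amount: fifteen thousand cells per well / Doses: test compound in the initial addition of three / Timing: cells plated overnight, dye loaded 0.5 h 37 °C, 0.5 h room temperature / Technique: kinetic calcium dye fluorescence, Fluo-4 NW / Control set: positive and negative controls per plate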
RGS4 pot – RGS4 potentiation or activation; HEK293 M3R/inducible RGS4, carbachol calcium flux Fluo4; stronger effect = lower value; B-score at 10 µM; 310,000 tested, 0.92% active;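 active means B-score of the integrated calcium signal more than 4 SD below the library mean, with starting fluorescence not abnormally high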;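 further: negative B-score means reduced calcium response which marks RGS4 activation or potentiation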
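Test system: HEK293 cells with stable M3R and inducible RGS4; also added: carbachol at ECmax as muscarinic agonist stimulus; schedule: dye loading 30 min 37 °C, buffer rest 30 min RT; technique: kinetic calcium fluorescence imaging with Fluo4-AM dye, 2 µM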
MrgX1 antag – blocks BAM8-22 activation of human MrgX1 receptor. 310,000 tested, 1.3% active. AID 588676. Q96LB2. B-score at 10 µM. MRGX1-HEK293 calcium flux, Fluo-4, BAM8-22 antagonism; stronger effect = lower value;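 active means calcium-response B-score plate-corrected more than 3 library SD below zero, starting fluorescence within 5 deviations, no agonist response on first addition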;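 further: peak minus trough fluorescence over baseline after final BAM8-22 challenge near maximal dose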
RGS4 inh – inhibitors of human RGS4 | B-score at 10 µM | HEK293 M3R/RGS4 inducible, Fluo-4 calcium flux; stronger effect = higher value; triggered by carbachol at its EC20 | P49798 | 310,000 tested, 0.45% active;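 active means B-score, a plate-corrected calcium signal, over three deviations above library mean, with baseline fluorescence within five deviations of library mean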;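 further: RGS4 expression induced by doxycycline in cells with stable M3 receptor; B-score is computed from the integrated fluorescence ratio over baseline after carbachol; higher B-score means a larger calcium signal and so more RGS4 inhibition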
Target sequence (P49798 whole entry, looked up): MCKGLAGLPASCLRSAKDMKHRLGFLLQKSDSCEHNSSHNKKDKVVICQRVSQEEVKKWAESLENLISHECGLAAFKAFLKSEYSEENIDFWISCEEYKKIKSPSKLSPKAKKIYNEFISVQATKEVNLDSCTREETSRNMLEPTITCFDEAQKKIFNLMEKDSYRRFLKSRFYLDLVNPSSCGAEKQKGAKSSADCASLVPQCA
MrgX1 ag reconf – confirmation of human MrgX1 receptor agonists | shares compounds with MrgX1 ag | MrgX1-HEK293, Fluo-4 calcium fluorescence, FDSS | activation, % at 10 µM | 600 tested, 78% active;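 active means calcium signal rise, corrected for plate position, at least 3 library SD high, with starting brightness within 5 such deviations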
HEK293 Ca flux – MrgX1 antagonist counter-screen hit in parental HEK293 cells. Fluo-4 calcium fluorescence, FDSS. AID 624111. 4,000 tested, 2% active. fluorescence ratio F(max-min)/F0 at 10 µM. shares compounds with MrgX1 antag;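 active means duplicate-averaged calcium fluorescence ratio at least three times the standard deviation of buffer wells, a nonspecific response in parental cells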
HEK293 Ca counter – counter-screen for MrgX1 allosteric activators: effect in parental HEK293 cells. shares compounds with MrgX1 antag. parental HEK293 calcium flux, Fluo-4 fluorescence ratio; stronger effect = higher value. fluorescence ratio F(max-min)/F0 at 10 µM. 4,000 tested, 0.4% active. AID 624114;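 active means calcium fluorescence ratio, averaged over duplicates, at least 3 SD of the buffer-well ratio, meaning a nonspecific response in receptor-free cells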;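 further: untransfected parental HEK293 lacking MrgX1 used as counterscreen for MrgX1 allosteric activators; fluorescence change taken during the second addition on a kinetic imager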
HEK293 Ca cntr2 – counter-screen for MrgX1 activators: effect in parental HEK293 cells | fluorescence ratio F(max-min)/F0 at 10 µM | 4,000 tested, 8.7% active | Fluo-4 calcium fluorescence (FDSS); stronger effect = higher value | shares compounds with MrgX1 antag | AID 624115;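 active means calcium fluorescence ratio at least three times the spread of buffer wells, meaning a non-specific response in parental cells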
Numbers stand for hits.

How did Cc1cccc(N2CCN(C(=O)c3cc(C)oc3C)CC2C)c1 (stereo not given) do in these assays?
MrgX1 allo act: inactive; MrgX1 ag: inactive; RGS4 pot: inactive; MrgX1 antag: inactive; RGS4 inh: inactive

How did Cc1cccc(C(=O)NC(=S)NNC(=O)c2cccs2)c1 do in these assays?
MrgX1 allo act: inactive; MrgX1 ag: 173; RGS4 pot: inactive; MrgX1 antag: inactive; RGS4 inh: inactive; MrgX1 ag reconf: 647%; HEK293 Ca flux: inactive; HEK293 Ca counter: inactive; HEK293 Ca cntr2: 140

How did COC(=O)Cn1ncc(N2CC(C)OC(C)C2)c(Cl)c1=O (stereo not given) do in these assays?
MrgX1 allo act: inactive; MrgX1 ag: inactive; RGS4 pot: inactive; MrgX1 antag: inactive; RGS4 inh: inactive

How did COc1ccc(-c2csc(NC(=O)CCN3C(=O)C4CC=CCC4C3=O)n2)cc1OC (stereo not given) do in these assays?
MrgX1 allo act: inactive; MrgX1 ag: 45; RGS4 pot: -7.3; MrgX1 antag: inactive; RGS4 inh: inactive; MrgX1 ag reconf: inactive; HEK293 Ca flux: inactive; HEK293 Ca counter: inactive; HEK293 Ca cntr2: inactive

What do the screens show for `CCC(C)NC(=O)C1CCN(S(=O)(=O)c2ccc(-n3cnnn3)cc2)CC1` (stereo not given)?
MrgX1 allo act: inactive; MrgX1 ag: inactive; RGS4 pot: inactive; MrgX1 antag: inactive; RGS4 inh: inactive

How did COc1ccc2c(c1OC)C(=O)N(c1cccc(NC(C)=O)c1)C2 do in these assays?
MrgX1 allo act: inactive; MrgX1 ag: 27; RGS4 pot: inactive; MrgX1 antag: inactive; RGS4 inh: inactive; MrgX1 ag reconf: 119%; HEK293 Ca flux: inactive; HEK293 Ca counter: inactive; HEK293 Ca cntr2: inactive

How did CCC(c1n[nH]c(=S)n1-c1ccccc1)N(C)C (stereo not given) do in these assays?
MrgX1 allo act: inactive; MrgX1 ag: inactive; RGS4 pot: inactive; MrgX1 antag: inactive; RGS4 inh: inactive

How did CCOc1ccccc1NC(=O)CSc1ccc(-c2sc(C)nc2C)nn1 do in these assays?
MrgX1 allo act: inactive; MrgX1 ag: 37; RGS4 pot: inactive; MrgX1 antag: inactive; RGS4 inh: inactive; MrgX1 ag reconf: 170%; HEK293 Ca flux: inactive; HEK293 Ca counter: inactive; HEK293 Ca cntr2: inactive

What do the screens show for `COc1ccc(C(=O)NNC(=S)NC(=O)c2ccc(OC)cc2)cc1`?
MrgX1 allo act: inactive; MrgX1 ag: 81; RGS4 pot: inactive; MrgX1 antag: inactive; RGS4 inh: inactive; MrgX1 ag reconf: 411%; HEK293 Ca flux: inactive; HEK293 Ca counter: inactive; HEK293 Ca cntr2: 97

What do the screens show for `COCCN(C(=S)Nc1ccc(C)cc1)C(C)c1cccnc1` (stereo not given)?
MrgX1 allo act: inactive; MrgX1 ag: inactive; RGS4 pot: inactive; MrgX1 antag: inactive; RGS4 inh: inactive

Results for Cc1ccc(S(=O)(=O)N2[C@@H](c3ccc(F)cc3)C(C(=O)O)=CC[C@H]2c2cccc(C)c2)cc1 ?
MrgX1 allo act: inactive; MrgX1 ag: inactive; MrgX1 antag: inactive

What do the screens show for `CC(=O)Cc1nsc(NC(=O)c2oc(-c3ccccc3Cl)cc2C)n1`?
MrgX1 allo act: inactive; MrgX1 ag: 36.5; RGS4 pot: inactive; MrgX1 antag: inactive; RGS4 inh: inactive; MrgX1 ag reconf: 112.4%; HEK293 Ca flux: inactive; HEK293 Ca counter: inactive; HEK293 Ca cntr2: inactive

Results for Cc1cccc2c1Sc1ccccc1CC2=O ?
MrgX1 allo act: inactive; MrgX1 ag: 33.2; RGS4 pot: inactive; MrgX1 antag: inactive; RGS4 inh: inactive; MrgX1 ag reconf: 112.8%; HEK293 Ca flux: inactive; HEK293 Ca counter: inactive; HEK293 Ca cntr2: inactive

How did O=C(COC(=O)/C=C/c1ccc([N+](=O)[O-])cc1)NC(c1ccccc1)c1ccccc1 do in these assays?
MrgX1 allo act: inactive; MrgX1 ag: inactive; RGS4 pot: inactive; MrgX1 antag: inactive; RGS4 inh: inactive

Source: PubChem (Johns Hopkins Ion Channel Center)
